Assay results from ChEMBL document CHEMBL4808182, “Discovery of the Soluble Guanylate Cyclase Activator Runcaciguat (BAY 1101042)” (J Med Chem, 2021).

How the values were obtained:
[1] = Oral bioavailability in Wistar rat measured up to 24 hrs by LC-MS analysis; type: ADME, organism-based; settings: in vivo
[2] = Activation of recombinant rat sGC expressed in CHO cells by luminescence assay; type: cell-based; settings: CHO
Summary of the method: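 Stable CHO reporter cell line overexpressing rat sGC; cGMP formation read as luminescence. EC50 from concentration–response. MEC taken as lowest concentration giving at least threefold increase in basal luminescence.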

[3] = Volume of distribution at steady state in iv dosed cynomolgus monkey measured up to 24 hrs by LC-MS analysis; type: ADME, organism-based, Macaca fascicularis; settings: in vivo, read-out: Vdss
Summary of the method: (§1)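 Three animals per species and strain received an intravenous dose. Steady-state volume of distribution (L/kg) was derived from the blood concentration–time profile, alongside blood clearance and terminal half-life.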

[4] = Oral bioavailability in cynomolgus monkey measured up to 24 hrs by LC-MS analysis; type: ADME, organism-based, Macaca fascicularis; settings: in vivo
[5] = Half life in iv dosed Wistar rat measured up to 24 hrs by LC-MS analysis; type: ADME, organism-based; settings: in vivo
[6] = target: T1, Cytochrome P450 1A2 (Homo sapiens, UniProt P05177); test: Induction of CYP1A2 in human hepatocytes at > 123 ng/ml using phenacetin as substrate incubated for 60 mins by LC-MS/MS analysis; type: ADME, cell-based, Hepatocyte; settings: 1 h
T1 sequence (P05177 whole entry): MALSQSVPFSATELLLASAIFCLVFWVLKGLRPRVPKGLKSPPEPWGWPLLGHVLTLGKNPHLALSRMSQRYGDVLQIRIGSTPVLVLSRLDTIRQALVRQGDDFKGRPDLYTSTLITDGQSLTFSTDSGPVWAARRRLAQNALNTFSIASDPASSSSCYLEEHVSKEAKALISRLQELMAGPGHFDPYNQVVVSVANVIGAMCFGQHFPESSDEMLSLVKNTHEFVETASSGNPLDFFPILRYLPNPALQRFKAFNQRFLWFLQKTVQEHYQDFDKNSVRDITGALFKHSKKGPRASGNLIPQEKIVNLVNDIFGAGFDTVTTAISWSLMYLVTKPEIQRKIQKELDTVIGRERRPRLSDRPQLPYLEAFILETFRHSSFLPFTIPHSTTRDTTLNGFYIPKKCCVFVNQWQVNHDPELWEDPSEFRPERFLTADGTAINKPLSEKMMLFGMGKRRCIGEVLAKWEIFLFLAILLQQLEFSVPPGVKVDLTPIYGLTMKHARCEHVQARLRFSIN

[7] = Volume of distribution at steady state in iv dosed Beagle dog measured up to 24 hrs by LC-MS analysis; type: ADME, organism-based, Canis lupus familiaris; settings: in vivo, read-out: Vdss; summary of the method: as §1
[8] = Induction of CYP3A4 in human hepatocytes using phenacetin as substrate incubated for 60 mins by LC-MS/MS analysis; settings: 1 h
[9] = Clearance in Wistar rat at 0.3 mg/kg, iv measured up to 24 hrs by LC-MS analysis; type: ADME, organism-based; settings: in vivo
Summary of the method: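 Rats dosed iv at 0.3 mg/kg; blood clearance determined.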

[10] = target: T2, Guanylate cyclase soluble subunit alpha-1 (Rattus norvegicus) (UniProt P19686); test: Activation of recombinant rat sGC alpha1 subunit expressed in CHO cells assessed as induction of [32P-cGMP] formation using alpha-[32P-GTP] as substrate measured after 6 mins by luminescence assay; type: cell-based; settings: filed as activator
T2 sequence (whole entry): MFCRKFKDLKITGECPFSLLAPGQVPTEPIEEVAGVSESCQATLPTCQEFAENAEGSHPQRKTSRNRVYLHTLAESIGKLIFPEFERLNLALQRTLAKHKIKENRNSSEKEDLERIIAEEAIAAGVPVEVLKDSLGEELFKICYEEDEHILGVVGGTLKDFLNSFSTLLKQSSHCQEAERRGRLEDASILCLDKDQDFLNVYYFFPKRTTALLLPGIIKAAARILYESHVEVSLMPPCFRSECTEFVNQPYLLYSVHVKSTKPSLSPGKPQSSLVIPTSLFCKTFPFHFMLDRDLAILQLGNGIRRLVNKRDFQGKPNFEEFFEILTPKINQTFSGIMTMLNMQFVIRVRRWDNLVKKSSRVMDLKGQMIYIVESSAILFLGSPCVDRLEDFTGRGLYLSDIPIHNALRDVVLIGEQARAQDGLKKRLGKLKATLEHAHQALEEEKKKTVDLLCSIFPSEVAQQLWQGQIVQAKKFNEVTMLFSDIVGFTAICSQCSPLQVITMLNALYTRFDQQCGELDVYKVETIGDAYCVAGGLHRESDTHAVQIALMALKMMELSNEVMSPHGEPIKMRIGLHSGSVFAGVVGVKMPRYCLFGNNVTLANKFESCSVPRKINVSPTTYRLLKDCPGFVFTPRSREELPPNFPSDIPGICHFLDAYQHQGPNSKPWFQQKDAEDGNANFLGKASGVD

[11] = Half life in iv dosed Beagle dog measured up to 24 hrs by LC-MS analysis; type: ADME, organism-based, Canis lupus familiaris; settings: in vivo
[12] = Volume of distribution at steady state in iv dosed Wistar rat measured up to 24 hrs by LC-MS analysis; type: ADME, organism-based; settings: in vivo, read-out: Vdss; summary of the method: as §1
[13] = Plasma clearance in iv dosed Beagle dog measured up to 24 hrs by LC-MS analysis; type: ADME, organism-based, Canis lupus familiaris
[14] = Oral bioavailability in Beagle dog measured up to 24 hrs by LC-MS analysis; type: ADME, organism-based, Canis lupus familiaris; settings: in vivo
[15] = Half life in iv dosed cynomolgus monkey measured up to 24 hrs by LC-MS analysis; type: ADME, organism-based, Macaca fascicularis; settings: in vivo
[16] = Plasma clearance in iv dosed cynomolgus monkey measured up to 24 hrs by LC-MS analysis; type: ADME, organism-based, Macaca fascicularis
[17] = target: T2, Guanylate cyclase soluble subunit alpha-1 (Rattus norvegicus); test: Activation of recombinant rat sGC alpha1 subunit expressed in CHO cells assessed as induction of [32P-cGMP] formation by measuring efficacy using alpha-[32P-GTP] as substrate measured after 6 mins by luminescence assay relative to control; type: cell-based; settings: filed as activator

C[C@H]([C@H](C(=O)Nc1cc(C[C@H](C)C(=O)O)ccc1Cl)c1ccc(Cl)cc1)C(F)(F)F gave a bioavailability [1] of 100%, an EC50 [2] of 43 nM and a Vd [3] of 0.55 L/kg. For the same compound, the bioavailability [4] was 100%, the half-life [5] was 13 h and the Activity [6] was “Not Active”. For the same compound, the Vd [7] was 2.1 L/kg, the Activity [8] was 266 nM and the clearance [9] was 2.83 mL/min/kg. The MEC [10] was 10 nM, the half-life [11] was 9.3 h and the Vd [12] was 2 L/kg. The clearance [13] was 6.33 mL/min/kg, the bioavailability [14] was 78% and the half-life [15] was 8.3 h. It also gave a clearance [16] of 0.833 mL/min/kg and an Efficacy [17] of 63%.
